Shown are actives, neighbours in structure and some others; about 1.4% of the full set was active somewhere.
PG9 binder – binds the HIV-1 gp120 antibody PG9. TR-FRET gp120-PG9 antibody binding. inhibition, % at 6.7 µM. hit rate 0.43% among 360,000. AID 624416; in the data active = inhibition above about 8.5%
Rev-erbA mod – modulators of human Rev-erb alpha DNA binding | P20393 | Rev-erbα–FITC-DNA binding, fluorescence polarization, 90 min | activity, % at 10 µM | hit rate 0.79% among 370,000;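 active = activity above about 14%, limit read from the data; passing the limit was not always enough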
NR2E3 ag-1 – agonists of human nuclear receptor NR2E3; hit rate 0.12% among 320,000; Q9Y5X4; GST-NR2E3/biotin-RetCOR TR-FRET, 1536-well; AID 2300; inhibition of corepressor binding, % at 4.78 µM;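 active = percent inhibition above the cutoff of mean plus 3 SD of all tested compounds, set per screening campaign, cut at about 20% in these data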
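Material: NR2E3–RetCOR corepressor complex / Amount: 1.35 nM GST-NR2E3 / Medium: Tris pH 7.5 / Compound: single nominal compound dose of 4.8 µM / Incubation: 5 h at 4 °C / Technique: TR-FRET, Eu(K)-anti-GST donor, streptavidin-D2 acceptor, ex 340, em 617/671 nm / Read-out basis: percent loss of FRET ratio relative to control wells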
NR2E3 ag-2 – activates human NR2E3 receptor; hit rate 0.35% among 360,000; CHO-S Gal4-NCOR/VP16-NR2E3 two-hybrid, luciferase; inhibition of corepressor binding, % at 3.98 µM; Q9Y5X4;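 active = inhibition above the mean of all tested compounds plus 3 SD, cut at about 70% in these data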;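 note: higher means lower luciferase signal from less NR2E3 corepressor binding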
Hits are given with their value.

For COc1ccc(OC)c(S(=O)(=O)Nc2ccc3c(c2)N(C(C)=O)CCC3)c1 the results were PG9 binder inactive, Rev-erbA mod inactive, NR2E3 ag-1 inactive and NR2E3 ag-2 inactive.
Screening Cc1ccc(NC(=O)CSc2nnc(-c3cnccn3)n2-c2ccccc2)cc1 returned PG9 binder 16, Rev-erbA mod inactive, NR2E3 ag-1 inactive and NR2E3 ag-2 inactive.
CCOC(=O)c1sc(NC(=O)c2ccccc2C(=O)O)c(C(=O)OCC)c1C was read as PG9 binder inactive, Rev-erbA mod inactive, NR2E3 ag-1 inactive and NR2E3 ag-2 inactive.
`CCN(c1ccc(NC(=O)CCc2nc3sc4c(c3c(=O)[nH]2)CCCC4)cc1)C(C)C` gave PG9 binder inactive, Rev-erbA mod inactive, NR2E3 ag-1 inactive and NR2E3 ag-2 inactive.
For O=C1CC(c2cccc(Cl)c2)Cc2nc(N3CCOCC3)ncc21 (stereo not drawn) the results were PG9 binder inactive, Rev-erbA mod inactive, NR2E3 ag-1 inactive and NR2E3 ag-2 inactive.
For O=C(Nc1ccc(C(O)(C(F)(F)F)C(F)(F)F)cc1)c1ccc(F)cc1Cl the results were Rev-erbA mod inactive.
Screening Cc1ccccc1/C=C/c1cc[n+](C)cc1 returned PG9 binder inactive, Rev-erbA mod inactive, NR2E3 ag-1 inactive and NR2E3 ag-2 inactive.
For Cc1ccc(C(=O)Nc2cccc(-c3cnc4ccccc4n3)c2)cc1 the results were PG9 binder inactive, Rev-erbA mod inactive, NR2E3 ag-1 inactive and NR2E3 ag-2 inactive.
`CC(C)(C)OC(=O)NCCCCCNC(=O)c1nc[nH]c1C(=O)NCc1ccc(CNC(=O)OC(C)(C)C)cc1` gave PG9 binder inactive, Rev-erbA mod inactive and NR2E3 ag-2 79.
Cn1c2ccccc2c(=O)n2c(=O)c3ccccc3cc12 was read as NR2E3 ag-1 28.8.
For COc1ccc(C(=O)c2nccc3cc(OC)c(OC)cc23)cc1OC the results were NR2E3 ag-1 19.6 and NR2E3 ag-2 inactive.
COC(=O)c1nn(-c2cccc(C(F)(F)F)c2)c(=O)cc1Sc1ccccn1 was read as PG9 binder 8.7, Rev-erbA mod inactive, NR2E3 ag-1 inactive and NR2E3 ag-2 inactive.
COC(=O)C[C@@H]1CC[C@@H]2[C@H](COc3ccc(NC(=O)c4cccc(OC)c4)cc3C(=O)N2C)O1 was read as Rev-erbA mod inactive.
`CC(=O)N1C[C@@H](CO)[C@@H](N(C)C(=O)C2CCCCC2)C[C@H]1c1ccccc1` gave PG9 binder inactive, Rev-erbA mod inactive and NR2E3 ag-2 inactive.
For C=CCOc1cccc(C2C(C(=O)c3ccc(C)o3)=C(O)C(=O)N2Cc2ccncc2)c1 (stereo not drawn) the results were PG9 binder 11, Rev-erbA mod inactive, NR2E3 ag-1 inactive and NR2E3 ag-2 inactive.
Screening CO/N=C(/C(=O)N[C@H]1C(=O)N2C(C(=O)O)=C(COC(N)=O)CSC12)c1ccco1 (stereo partly drawn) returned Rev-erbA mod inactive.
Screening COc1ccc(CNC(=O)c2cc3c(C)nc4ccccc4c3o2)c(OC)c1 returned NR2E3 ag-1 inactive and NR2E3 ag-2 99.
Screening COc1ccc(CC(N)c2csc(NC(=O)c3cccc(OC(F)(F)F)c3)n2)cc1 (stereo not drawn) returned PG9 binder inactive, Rev-erbA mod inactive and NR2E3 ag-2 inactive.
Cc1nc2ccccc2c2oc(C(=O)NCC3COc4ccccc4O3)cc12 (stereo not drawn) was read as PG9 binder inactive, Rev-erbA mod inactive, NR2E3 ag-1 inactive and NR2E3 ag-2 79.
For COC(=O)c1ccc(-n2nnnc2SCC(=O)Nc2cc(OC)ccc2OC)cc1 the results were PG9 binder inactive, Rev-erbA mod inactive, NR2E3 ag-1 inactive and NR2E3 ag-2 inactive.
`CCCCCn1c2c(c(=N)c3ccccc31)CCC2` gave PG9 binder inactive, Rev-erbA mod inactive, NR2E3 ag-1 inactive and NR2E3 ag-2 inactive.
Screening Cc1cc(C#N)cc(C)c1Oc1nc(Nc2ccc(C#N)cc2)nc(N)c1Br returned Rev-erbA mod inactive.
`CC(C)[C@H](N)C(=O)O` gave Rev-erbA mod inactive.
`Nc1ncnc2c1ncn2C1C=C(CO)C(O)C1O` (stereo not drawn) gave NR2E3 ag-2 74.
